These results are taken from ChEMBL document CHEMBL4425095, “Novel Cephalosporins Selectively Active on Nonreplicating Mycobacterium tuberculosis” (J Med Chem, 2016).

For orientation: MIC90 means an inhibitory concentration at the 90% level, which refers to growth in some studies and to a panel of isolates in others. Read a high MIC90 as lower susceptibility.

This assay relates to Mycobacterium tuberculosis. Nature of the assay: Antibacterial activity against replicating Mycobacterium bovis BCG measured at OD580 = 0.01. Format: functional. Particulars: variant bovis BCG. The essentials:
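Replicating organisms in the paper's earlier-described bacteriologic medium; 200 μL of cells at OD580 0.01 exposed to DMSO vehicle or drug in 96-well plates; growth read by optical density.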

In turn, `CC1=C(c2nc(C)no2)N2C(=O)[C@@H](NC(=O)COc3ccccc3)[C@H]2SC1` came in with an MIC90 of over 100 µg/mL. In turn, `CCCOC(=O)C1=C(C)CS[C@@H]2[C@H](NC(=O)COc3ccccc3)C(=O)N12` returned an MIC90 of over 100 µg/mL.
